Source: ChEMBL document CHEMBL4052722, “Virtual screening, synthesis and biological evaluation of DNA intercalating antiviral agents” (Bioorg Med Chem Lett, 2017)
The source made the active and inactive calls. The calls are words filed in the database; no cut-off is given here.

Test system: not listed separately
Assay: Cytotoxicity against African green monkey CV1 cells assessed as viable cells at 1 uM after 110 hrs by real-time cell analysis relative to control
Format: cell-based, CV-1
Conditions: chlorocebus aethiops, read-out: Activity
Summary of the method: (§1)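 CV-1 cell viability was monitored in real time on an xCelligence Real-Time Cell Analyzer. This ran in parallel with the plaque-forming assay, in which cells were pre-incubated with the compounds for 4 h before infection.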

Row | Structure (SMILES) | viability at 110 h, 1 µM [%]
1 | CN(C)CCCNCCn1c2ccccc2c2nc3ccccc3nc21 | 114
2 | COc1ccc2c(c1)c1nc3ccccc3nc1n2CCN1CCCCC1 | 108
3 | CCN(CC)CCCNCCn1c2ccccc2c2nc3ccccc3nc21 | 97.1
4 | c1ccc2nc3c(nc2c1)c1ccccc1n3CCNCCCN1CCOCC1 | 107
5 | CN(C)CCCNC(=O)Cn1c2ccccc2c2nc3ccccc3nc21 | 104

Test system: not listed separately
Assay: Cytotoxicity against African green monkey CV1 cells assessed as viable cells at 10 uM after 110 hrs by real-time cell analysis relative to control
Format: cell-based, CV-1
Conditions: chlorocebus aethiops, read-out: Activity
Summary of the method: as §1

Row | Structure (SMILES) | viability at 110 h, 10 µM [%]
6 | CN(C)CCCNCCn1c2ccccc2c2nc3ccccc3nc21 | 110
7 | COc1ccc2c(c1)c1nc3ccccc3nc1n2CCN1CCCCC1 | 96.9
8 | CCN(CC)CCCNCCn1c2ccccc2c2nc3ccccc3nc21 | 125
9 | c1ccc2nc3c(nc2c1)c1ccccc1n3CCNCCCN1CCOCC1 | 110
10 | CN(C)CCCNC(=O)Cn1c2ccccc2c2nc3ccccc3nc21 | 131

Test system: Vesicular stomatitis virus
Assay: Antiviral activity against Vesicular stomatitis virus at 0.2 to 620 uM after 24 hrs post infection relative to control
Format: functional
Conditions: not given

Row | Structure (SMILES) | Activity [%]
11 | CN(C)CCCNCCn1c2ccccc2c2nc3ccccc3nc21 | 69
12 | CCN(CC)CCCNCCn1c2ccccc2c2nc3ccccc3nc21 | 53
13 | CN(C)CCNC(=O)Cn1c2ccccc2c2nc3ccccc3nc21 | 82
14 | c1ccc2nc3c(nc2c1)c1ccccc1n3CCNCCCN1CCOCC1 | 52
15 | CN(C)CCCOC(=O)Cn1c2ccccc2c2nc3ccccc3nc21 | 100
16 | CN(C)CCCNC(=O)Cn1c2ccccc2c2nc3ccccc3nc21 | 50
17 | CN(C)CCOC(=O)CCCn1c2ccccc2c2nc3ccccc3nc21 | 75
18 | c1ccc2nc3c(nc2c1)c1ccccc1n3CCNCCN1CCCCC1 | 52
19 | O=C(CCCn1c2ccccc2c2nc3ccccc3nc21)OCCN1CCOCC1 | 80
20 | CCN(CC)CCCNC(=O)Cn1c2ccccc2c2nc3ccccc3nc21 | 85
21 | CCCCN(C)CCn1c2ccccc2c2nc3ccccc3nc21 | 75
22 | CCN(CC)CCNC(=O)Cn1c2ccccc2c2nc3ccccc3nc21 | 75
23 | O=C(Cn1c2ccccc2c2nc3ccccc3nc21)NCCCN1CCOCC1 | 60
24 | CN(C)CCNCCn1c2ccccc2c2nc3ccccc3nc21 | 42
25 | CN(C)CCn1c2ccccc2c2nc3ccccc3nc21 | 75
26 | CCN(CC)CCNCCn1c2ccccc2c2nc3ccccc3nc21 | 73
27 | O=C(Cn1c2ccccc2c2nc3ccccc3nc21)NCCN1CCOCC1 | 50
28 | CN1CCN(CCn2c3ccccc3c3nc4ccccc4nc32)CC1 | 85
29 | CCN(CC)CCN1C(=O)/C(=N\NC(=O)CN2CCN(C)CC2)c2ccccc21 | 0
30 | O=C(Cn1c2ccccc2c2nc3ccccc3nc21)NCCNCCO | 70

Test system: not listed separately
Assay: Cytotoxicity against African green monkey CV1 cells assessed as viable cells at 50 uM after 110 hrs by real-time cell analysis relative to control
Format: cell-based, CV-1
Conditions: chlorocebus aethiops, read-out: Activity
Summary of the method: as §1

Row | Structure (SMILES) | viability at 110 h, 50 µM [%]
31 | COc1ccc2c(c1)c1nc3ccccc3nc1n2CCN1CCCCC1 | 75.6
32 | CCN(CC)CCCNCCn1c2ccccc2c2nc3ccccc3nc21 | 17.2
33 | CN(C)CCCNC(=O)Cn1c2ccccc2c2nc3ccccc3nc21 | 90

Test system: not listed separately
Assay: Cytotoxicity against African green monkey CV1 cells assessed as reduction in cell viability preincubated for 4 hrs measured after 24 hrs by MTT assay relative to control
Format: cell-based, CV-1
Conditions: chlorocebus aethiops
Summary of the method: (§2)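 CV-1 cells were exposed to test samples at 0.1, 10 and 100 μM. Viability was read by MTT assay.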

Row | Structure (SMILES) | CC50 at 24 h [µM]
34 | CN(C)CCCNCCn1c2ccccc2c2nc3ccccc3nc21 | 50 to 92
35 | COc1ccc2c(c1)c1nc3ccccc3nc1n2CCN1CCCCC1 | 100 to 170
36 | CCN(CC)CCCNCCn1c2ccccc2c2nc3ccccc3nc21 | 30 to 50
37 | CN(C)CCNC(=O)Cn1c2ccccc2c2nc3ccccc3nc21 | > 100
38 | c1ccc2nc3c(nc2c1)c1ccccc1n3CCNCCCN1CCOCC1 | 50 to 81
39 | CN(C)CCCOC(=O)Cn1c2ccccc2c2nc3ccccc3nc21 | 100
40 | CN(C)CCCNC(=O)Cn1c2ccccc2c2nc3ccccc3nc21 | 100 to 500
41 | CN(C)CCOC(=O)CCCn1c2ccccc2c2nc3ccccc3nc21 | 100
42 | c1ccc2nc3c(nc2c1)c1ccccc1n3CCNCCN1CCCCC1 | > 100
43 | O=C(CCCn1c2ccccc2c2nc3ccccc3nc21)OCCN1CCOCC1 | > 100
44 | CCN(CC)CCCNC(=O)Cn1c2ccccc2c2nc3ccccc3nc21 | 100
45 | CCCCN(C)CCn1c2ccccc2c2nc3ccccc3nc21 | > 100
46 | CCN(CC)CCNC(=O)Cn1c2ccccc2c2nc3ccccc3nc21 | > 100
47 | O=C(Cn1c2ccccc2c2nc3ccccc3nc21)NCCCN1CCOCC1 | > 100
48 | CN(C)CCNCCn1c2ccccc2c2nc3ccccc3nc21 | > 100
49 | CN(C)CCn1c2ccccc2c2nc3ccccc3nc21 | 10
50 | CCN(CC)CCNCCn1c2ccccc2c2nc3ccccc3nc21 | > 100
51 | O=C(Cn1c2ccccc2c2nc3ccccc3nc21)NCCN1CCOCC1 | > 100
52 | CN1CCN(CCn2c3ccccc3c3nc4ccccc4nc32)CC1 | 50

Test system: not listed separately
Assay: Cytotoxicity against African green monkey CV1 cells assessed as cell viability at 0.1 to 100 uM preincubated for 4 hrs measured after 24 hrs by MTT assay relative to control
Format: cell-based, CV-1
Conditions: chlorocebus aethiops, read-out: Activity
Summary of the method: as §2

Row | Structure (SMILES) | viability at 24 h, up to 100 µM [%]
53 | CN(C)CCCNCCn1c2ccccc2c2nc3ccccc3nc21 | 88
54 | COc1ccc2c(c1)c1nc3ccccc3nc1n2CCN1CCCCC1 | 79
55 | CCN(CC)CCCNCCn1c2ccccc2c2nc3ccccc3nc21 | 74
56 | CN(C)CCNC(=O)Cn1c2ccccc2c2nc3ccccc3nc21 | 94
57 | c1ccc2nc3c(nc2c1)c1ccccc1n3CCNCCCN1CCOCC1 | 79
58 | CN(C)CCCOC(=O)Cn1c2ccccc2c2nc3ccccc3nc21 | 87
59 | CN(C)CCCNC(=O)Cn1c2ccccc2c2nc3ccccc3nc21 | 84
60 | CN(C)CCOC(=O)CCCn1c2ccccc2c2nc3ccccc3nc21 | 94
61 | c1ccc2nc3c(nc2c1)c1ccccc1n3CCNCCN1CCCCC1 | 113
62 | O=C(CCCn1c2ccccc2c2nc3ccccc3nc21)OCCN1CCOCC1 | 102
63 | CCN(CC)CCCNC(=O)Cn1c2ccccc2c2nc3ccccc3nc21 | 88
64 | CCCCN(C)CCn1c2ccccc2c2nc3ccccc3nc21 | 92
65 | CCN(CC)CCNC(=O)Cn1c2ccccc2c2nc3ccccc3nc21 | 100
66 | O=C(Cn1c2ccccc2c2nc3ccccc3nc21)NCCCN1CCOCC1 | 102
67 | CN(C)CCNCCn1c2ccccc2c2nc3ccccc3nc21 | 99
68 | CN(C)CCn1c2ccccc2c2nc3ccccc3nc21 | 62
69 | CCN(CC)CCNCCn1c2ccccc2c2nc3ccccc3nc21 | 99
70 | O=C(Cn1c2ccccc2c2nc3ccccc3nc21)NCCN1CCOCC1 | 109
71 | CN1CCN(CCn2c3ccccc3c3nc4ccccc4nc32)CC1 | 82

Organism: Bos taurus
Assay: Displacement of ethidium bromide from calf thymus DNA by fluorescence binding assay
Conditions: not given

Row | Structure (SMILES) | log Ka
72 | CN(C)CCCNCCn1c2ccccc2c2nc3ccccc3nc21 | 6.76
73 | CCN(CC)CCCNCCn1c2ccccc2c2nc3ccccc3nc21 | 6.87
74 | CN(C)CCNC(=O)Cn1c2ccccc2c2nc3ccccc3nc21 | 5.38
75 | c1ccc2nc3c(nc2c1)c1ccccc1n3CCNCCCN1CCOCC1 | 6.72
76 | CN(C)CCCOC(=O)Cn1c2ccccc2c2nc3ccccc3nc21 | 5.28
77 | CN(C)CCCNC(=O)Cn1c2ccccc2c2nc3ccccc3nc21 | 5.2
78 | CN(C)CCOC(=O)CCCn1c2ccccc2c2nc3ccccc3nc21 | 5.56
79 | c1ccc2nc3c(nc2c1)c1ccccc1n3CCNCCN1CCCCC1 | 6.85
80 | O=C(CCCn1c2ccccc2c2nc3ccccc3nc21)OCCN1CCOCC1 | 5.7
81 | CCN(CC)CCCNC(=O)Cn1c2ccccc2c2nc3ccccc3nc21 | 4.93
82 | CCCCN(C)CCn1c2ccccc2c2nc3ccccc3nc21 | 5.93
83 | CCN(CC)CCNC(=O)Cn1c2ccccc2c2nc3ccccc3nc21 | 5.03
84 | O=C(Cn1c2ccccc2c2nc3ccccc3nc21)NCCCN1CCOCC1 | 5.32
85 | CN(C)CCNCCn1c2ccccc2c2nc3ccccc3nc21 | 6.83
86 | CN(C)CCn1c2ccccc2c2nc3ccccc3nc21 | 5.93
87 | CCN(CC)CCNCCn1c2ccccc2c2nc3ccccc3nc21 | 6.82
88 | O=C(Cn1c2ccccc2c2nc3ccccc3nc21)NCCN1CCOCC1 | 5.13
89 | CN1CCN(CCn2c3ccccc3c3nc4ccccc4nc32)CC1 | 5.87
90 | CCN(CC)CCN1C(=O)/C(=N\NC(=O)CN2CCN(C)CC2)c2ccccc21 | 5.99
91 | O=C(Cn1c2ccccc2c2nc3ccccc3nc21)NCCNCCO | 5.37

Test system: not listed separately
Assay: Selectivity index, ratio of CC50 for African green monkey CV1 cells to IC50 for Vaccinia virus LIVP harboring GFP infected in African green monkey CV1 cells
Format: toxicity
Conditions: read-out: Ratio CC50/IC50

Row | Structure (SMILES) | selectivity ratio
92 | CN(C)CCCNCCn1c2ccccc2c2nc3ccccc3nc21 | 4
93 | COc1ccc2c(c1)c1nc3ccccc3nc1n2CCN1CCCCC1 | 34
94 | c1ccc2nc3c(nc2c1)c1ccccc1n3CCNCCCN1CCOCC1 | 4
95 | CN(C)CCCNC(=O)Cn1c2ccccc2c2nc3ccccc3nc21 | 50

Test system: L929
Assay: Induction of IFN-alpha activity in mouse L929 cells infected with Encephalomyocarditis virus at 10 uM preincubated with cells for overnight followed by viral infection by optical microscopic analysis
Format: functional, cell-based
Conditions: not given

Row | Structure (SMILES) | Activity
96 | CN(C)CCCNCCn1c2ccccc2c2nc3ccccc3nc21 | inactive
97 | COc1ccc2c(c1)c1nc3ccccc3nc1n2CCN1CCCCC1 | inactive
98 | c1ccc2nc3c(nc2c1)c1ccccc1n3CCNCCCN1CCOCC1 | inactive
99 | CN(C)CCCNC(=O)Cn1c2ccccc2c2nc3ccccc3nc21 | inactive

Test system: not listed separately
Assay: Cytotoxicity against African green monkey CV1 cells assessed as viable cells at 30 uM after 110 hrs by real-time cells analysis relative to control
Format: cell-based, CV-1
Conditions: chlorocebus aethiops, read-out: Activity
Summary of the method: as §1

Row | Structure (SMILES) | viability at 110 h, 30 µM [%]
100 | CN(C)CCCNCCn1c2ccccc2c2nc3ccccc3nc21 | 75
101 | c1ccc2nc3c(nc2c1)c1ccccc1n3CCNCCCN1CCOCC1 | 75

Test system: not listed separately
Assay: Cytotoxicity against African green monkey CV1 cells assessed as viable cells at 5 uM after 110 hrs by real-time cell analysis relative to control
Format: cell-based, CV-1
Conditions: chlorocebus aethiops, read-out: Activity
Summary of the method: as §1

Row | Structure (SMILES) | viability at 110 h, 5 µM [%]
102 | CCN(CC)CCCNCCn1c2ccccc2c2nc3ccccc3nc21 | 125
